This is an account of results in ChEMBL document CHEMBL2407028, “Discovery of novel oxazolidinedione derivatives as potent and selective mineralocorticoid receptor antagonists” (Bioorg Med Chem Lett, 2013).

A value given as a limit tells only on which side of the number the result lay.

Data set [1] is described as follows: Cmax in rat at 1 mg/kg, iv and 1 mg/lg, po. It counts as ADME, organism-based. Conditions: in vivo. Set-up: dose 1 mg/kg, route oral. The method, boiled down:
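Rats dosed at 1 mg/kg iv (n = 2) or 1 mg/kg po (n = 3), formulated at 1 mg/mL in PEG 200:water (70:30). Blood concentrations measured by LC/MS/MS after protein precipitation with acetonitrile.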

The target in another data set is T1, Glucocorticoid receptor (Homo sapiens, UniProt P04150).
T1 sequence (P04150 whole entry): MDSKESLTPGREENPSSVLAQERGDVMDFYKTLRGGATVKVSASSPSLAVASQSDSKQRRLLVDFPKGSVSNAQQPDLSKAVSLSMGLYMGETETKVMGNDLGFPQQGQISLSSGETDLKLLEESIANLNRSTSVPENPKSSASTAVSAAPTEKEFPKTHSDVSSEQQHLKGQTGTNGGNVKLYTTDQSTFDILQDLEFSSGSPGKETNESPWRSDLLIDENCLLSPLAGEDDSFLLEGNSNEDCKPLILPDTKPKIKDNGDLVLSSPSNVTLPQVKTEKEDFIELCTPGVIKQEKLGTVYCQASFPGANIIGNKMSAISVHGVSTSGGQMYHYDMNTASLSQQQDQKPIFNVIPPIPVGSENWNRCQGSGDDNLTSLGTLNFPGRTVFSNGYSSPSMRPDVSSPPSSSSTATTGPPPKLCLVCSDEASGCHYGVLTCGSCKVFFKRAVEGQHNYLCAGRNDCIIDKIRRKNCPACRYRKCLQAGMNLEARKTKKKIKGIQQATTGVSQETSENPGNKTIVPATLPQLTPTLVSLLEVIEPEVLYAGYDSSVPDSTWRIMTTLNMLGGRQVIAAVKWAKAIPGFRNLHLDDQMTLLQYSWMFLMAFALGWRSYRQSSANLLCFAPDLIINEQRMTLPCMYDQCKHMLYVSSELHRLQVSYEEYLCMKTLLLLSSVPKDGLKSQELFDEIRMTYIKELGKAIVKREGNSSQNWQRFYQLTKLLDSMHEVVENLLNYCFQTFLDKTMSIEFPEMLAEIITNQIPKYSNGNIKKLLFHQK
As to the kind of experiment: Antagonist activity at glucocorticoid receptor (unknown origin) by NH Pro assay.

Data set [2] has as its target T2, Mineralocorticoid receptor (Homo sapiens, UniProt P08235).
T2 sequence (P08235 whole entry): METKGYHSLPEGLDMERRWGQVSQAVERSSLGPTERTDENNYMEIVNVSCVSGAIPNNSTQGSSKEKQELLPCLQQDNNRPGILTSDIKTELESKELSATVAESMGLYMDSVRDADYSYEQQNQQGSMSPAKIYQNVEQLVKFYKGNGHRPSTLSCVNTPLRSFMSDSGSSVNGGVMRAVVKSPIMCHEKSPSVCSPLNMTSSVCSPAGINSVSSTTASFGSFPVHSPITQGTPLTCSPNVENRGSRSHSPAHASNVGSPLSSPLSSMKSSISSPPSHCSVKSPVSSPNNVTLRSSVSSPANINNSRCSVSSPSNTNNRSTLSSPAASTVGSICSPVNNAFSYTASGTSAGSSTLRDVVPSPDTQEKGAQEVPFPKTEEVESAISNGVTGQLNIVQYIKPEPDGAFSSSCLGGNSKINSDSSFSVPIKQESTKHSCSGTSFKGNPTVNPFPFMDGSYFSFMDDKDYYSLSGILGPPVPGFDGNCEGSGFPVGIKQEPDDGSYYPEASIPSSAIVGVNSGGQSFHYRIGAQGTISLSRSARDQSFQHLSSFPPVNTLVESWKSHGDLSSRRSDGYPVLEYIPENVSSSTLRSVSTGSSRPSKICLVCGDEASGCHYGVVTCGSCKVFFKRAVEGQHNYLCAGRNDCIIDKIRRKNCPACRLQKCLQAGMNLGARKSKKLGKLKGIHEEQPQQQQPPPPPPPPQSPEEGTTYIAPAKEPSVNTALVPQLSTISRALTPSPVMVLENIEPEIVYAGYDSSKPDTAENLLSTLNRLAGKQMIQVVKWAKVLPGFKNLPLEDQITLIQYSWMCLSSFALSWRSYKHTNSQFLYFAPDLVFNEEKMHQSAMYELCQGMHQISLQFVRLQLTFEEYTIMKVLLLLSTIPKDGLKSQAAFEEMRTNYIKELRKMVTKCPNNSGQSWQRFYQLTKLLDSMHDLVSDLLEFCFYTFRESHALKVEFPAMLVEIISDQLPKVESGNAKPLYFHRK
The data set is described as follows: Antagonist activity at human mineralocorticoid receptor assessed as inhibition of binding to coactivator peptide by NH Pro assay.

Data set [3] concerns the target T3, Androgen receptor (Homo sapiens, UniProt P10275).
T3 sequence (P10275 whole entry): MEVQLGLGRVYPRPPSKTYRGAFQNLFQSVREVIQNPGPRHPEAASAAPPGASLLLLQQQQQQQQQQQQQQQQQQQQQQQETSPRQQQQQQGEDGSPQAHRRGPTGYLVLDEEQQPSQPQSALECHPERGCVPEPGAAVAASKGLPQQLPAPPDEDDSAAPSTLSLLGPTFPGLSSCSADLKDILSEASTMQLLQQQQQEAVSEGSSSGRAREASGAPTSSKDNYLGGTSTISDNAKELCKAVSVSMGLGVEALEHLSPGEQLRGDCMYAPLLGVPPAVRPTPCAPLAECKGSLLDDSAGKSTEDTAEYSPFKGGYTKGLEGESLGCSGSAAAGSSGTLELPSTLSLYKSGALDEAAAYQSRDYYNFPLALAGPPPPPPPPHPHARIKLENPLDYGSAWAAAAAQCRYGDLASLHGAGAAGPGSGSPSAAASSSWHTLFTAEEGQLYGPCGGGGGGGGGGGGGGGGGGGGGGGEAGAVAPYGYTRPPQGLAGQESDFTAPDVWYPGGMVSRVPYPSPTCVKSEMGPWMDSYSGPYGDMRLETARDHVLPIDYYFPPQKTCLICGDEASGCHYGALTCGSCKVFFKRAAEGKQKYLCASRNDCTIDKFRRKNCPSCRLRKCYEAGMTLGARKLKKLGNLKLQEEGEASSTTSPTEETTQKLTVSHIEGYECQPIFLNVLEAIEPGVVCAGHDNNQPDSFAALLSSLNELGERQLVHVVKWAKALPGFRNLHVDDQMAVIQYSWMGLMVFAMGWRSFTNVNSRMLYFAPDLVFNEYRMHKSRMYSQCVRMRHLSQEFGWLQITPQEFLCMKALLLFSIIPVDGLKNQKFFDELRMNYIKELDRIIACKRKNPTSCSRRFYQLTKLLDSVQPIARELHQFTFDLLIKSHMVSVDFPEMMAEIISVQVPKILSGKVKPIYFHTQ
As to the kind of experiment: Antagonist activity at androgen receptor (unknown origin) by NH Pro assay.

Data set [4] addresses T3, Androgen receptor. The data set is described as follows: Agonist activity at androgen receptor (unknown origin) by NH Pro assay.
Another data set addresses Estrogen receptor beta (Homo sapiens, UniProt Q92731). The data set is described as follows: Antagonist activity at estrogen receptor beta (unknown origin) by NH Pro assay.

Sequence of Estrogen receptor beta (Q92731 whole entry): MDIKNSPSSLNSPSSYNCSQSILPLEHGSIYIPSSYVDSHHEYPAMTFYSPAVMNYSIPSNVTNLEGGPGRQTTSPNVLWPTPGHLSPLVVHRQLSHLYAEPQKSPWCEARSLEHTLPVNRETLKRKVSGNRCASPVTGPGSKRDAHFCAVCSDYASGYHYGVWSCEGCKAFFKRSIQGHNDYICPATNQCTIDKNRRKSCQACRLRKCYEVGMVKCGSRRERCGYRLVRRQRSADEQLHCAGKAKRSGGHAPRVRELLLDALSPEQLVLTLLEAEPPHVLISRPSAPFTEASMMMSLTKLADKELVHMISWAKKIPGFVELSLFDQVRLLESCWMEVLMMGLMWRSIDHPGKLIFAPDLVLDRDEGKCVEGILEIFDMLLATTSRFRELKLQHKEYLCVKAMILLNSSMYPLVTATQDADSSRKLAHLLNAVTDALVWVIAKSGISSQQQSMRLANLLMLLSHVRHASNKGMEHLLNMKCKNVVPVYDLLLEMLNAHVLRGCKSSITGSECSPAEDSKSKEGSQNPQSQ

For `COc1cc(CNC(=O)[C@@]2(Cc3ccccc3)OC(=O)N([C@@H]3CCc4ccccc43)C2=O)cc(OC)c1`, in data set [1], the Cmax (as a rule, the peak of the concentration-time curve) was determined as 98 nM. Besides, the IC50 (commonly the concentration needed to halve the response being measured) was greater than 20 µM at Glucocorticoid receptor, 0.033 µM in data set [2], 12 µM against Androgen receptor [3] and 15 µM against Estrogen receptor beta. In addition, the EC50 (as a rule, the concentration at which the effect is half-maximal) at Androgen receptor [4] was greater than 20 µM.
`C[C@H](c1ccc(F)cc1)N1C(=O)O[C@](Cc2ccc(F)cc2)(C(=O)NCc2ccc(Cl)c(Cl)c2)C1=O` displayed a maximum concentration (Cmax) in data set [1] of 120 nM. The IC50 against Glucocorticoid receptor is 11 µM; in data set [2], 0.18 µM; against Androgen receptor [3], greater than 20 µM; against Estrogen receptor beta, 15 µM. This molecule returned an EC50 at Androgen receptor [4] greater than 20 µM.
